Reference: ChEMBL document CHEMBL1128222, “Novel inhibitors for multidrug resistance: 1,3,5-triazacycloheptanes” (J Med Chem, 1995)

Tests used:
P388/S = assay: Evaluation of inhibitory activity and cisplatin against drug sensitive P388 cells (P388/S) cells; format: functional, cell-based, Mus musculus; conditions: p388/s
Summary of the method: (§1)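 P388/S or P388/ADR cells at 10^5 cells/mL in RPMI-1640/10% FCS medium. They receive graded adriamycin, mitomycin C or cisplatin, alone or together with 2.5 μM modulator, for 48 h (DMSO final 0.25%). Growth is read by MTT and the antitumor-drug IC50 is reported.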

P388/ADR = assay: Evaluation of inhibitory activity and cisplatin against multidrug resistant P388 cells (P388/ADR) cells; format: functional, cell-based, Mus musculus; summary of the method: as §1

IC50 (P388/S): 72 nM
IC50 (P388/ADR): 51 nM
Substance: 1,5-Bis-(4-chloro-benzyl)-4-methylsulfanyl-1,5,6,7-tetrahydro-[1,3,5]triazepin-2-one; compound with cisplatin
